These results are taken from PMC11577422 (Chemical Research in Toxicology, 2024).

Series [1] has as its system primary rat hepatocytes (pRH). In words: Adduct formation. In kind it is in vitro ADME. The note with it: for AcCys-AcA formation in cell supernatants / formation of AcLys-AcA in cell supernatants: pRH incubated with 2-MF (10–1000 μM) or AcA (0.1–5 μM), 1–48 h; for AcLys-AcA in cell supernatant compared to the negative control: pRH. An outline of the steps: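 Hepatocytes came from adult male Wistar rats (150–250 g) and were used only at ≥80% viability. Cells were seeded at 1 million cells/mL on collagen-coated dishes, allowed 3 h to attach, then PBS-washed. Incubation was at 37 °C, 5% CO₂ with test compound for 1, 6, 18, 24 or 48 h. Supernatants got 1 μM final AcLys-BDA internal standard, SPE cleanup, then UHPLC-ESI⁺-MS/MS (MRM m/z 269.2/164.2). Untreated negative control; n = 3–6.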

The nature of series [2]: Cytotoxicity via cell viability using resazurin reduction in pRH. It counts as cell-based. The note with it: male, Wistar, rat, primary rat hepatocytes. In general terms: Resazurin is reduced to fluorescent resorufin, in cell work by metabolically active cells.
Series [3] in a line: Chemical reaction of AcA with AcLys, adduct determined by HPLC-MS/MS. In kind it is physicochemical. The essentials:
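AcA was at 10 μM; the mixture was shaken at 600 rpm to mimic the microsomal incubation matrix and sampled over time. AcLys-AcA was measured by HPLC-ESI⁺-MS/MS. n = 3, mean ± standard deviation.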

Series [4] can be described thus: Chemical reaction of AcA with AcCys, adduct determined by HPLC-MS/MS. It counts as physicochemical. Particulars: AcA (1 μM) with AcCys (4 mM) in water, 37 °C. An outline of the steps:
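Mixture shaken at 600 rpm and sampled over incubation time. Adduct was detected by HPLC-ESI⁺-MS/MS on a Synergi Hydro-RP column with a formic acid/acetonitrile gradient, MRM quantifier m/z 241.9/112.9, and reported as peak area (AUC). n = 3, mean ± standard deviation.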

The subject of series [5] is human liver microsomes (HLM). The note with it: 50 μM furan, ref Gates et al. (2012) [30]; cited from earlier work.
Series [6] has as its system CYP 2E1. Particulars: ref Peterson et al. (2005) [32]; cited from earlier work.
Series [7] has as its system rat liver microsomes (RLM). The note with it: pretr., ref Peterson et al. (2005) [32]; cited from earlier work.
Series [8] concerns rat liver microsomes (RLM). The note with it: untr., 50 μM furan, ref Gates et al. (2012) [30]; cited from earlier work.
Series [9] relates to CYP 2E1. The note with it: cited from earlier work.
For series [10], the system named is rat liver microsomes (RLM). It counts as in vitro ADME. Particulars: RLM, untr.; II) low substrate concentrations (10 and 100 μM 2-MF); 10 min. The essentials:
(§1)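 Pooled liver microsomes (male Sprague–Dawley rat; mixed-gender human) at 1.0 mg protein/mL in 50 mM phosphate or Tris buffer with 3 mM MgCl₂ and 4 mM AcLys trap. Preincubated with 2-MF (10–750 μM) for 5 min at 37 °C, NADPH-started, 10 min. Stopped with cold MeCN containing 1 μM AcLys-BDA; AcLys-AcA by HPLC-MS/MS. Kinetics fitted biphasically; heat-inactivated and no-NADPH controls; n = 3–6.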

The next series concerns HepG2 cells. Description: GSH depletion in HepG2 cells after exposure to 2-MF. Particulars: data not shown. It counts as cell-based.
A further series relates to pRH. In words: GSH depletion in pRH after exposure to 2-MF. In kind it is cell-based, rat. Particulars: data not shown.
Series [11] addresses CYP 2E1 (Homo sapiens, UniProt P05181). It counts as in vitro ADME. Particulars: Supersomes CYP 2E1, 100 and 500 μM 2-MF, 10, 30 or 60 min; negative control without NADPH.
Series [12] relates to rat liver microsomes (RLM). The note with it: ref Ravindranath and Boyd (1985) [9], cited from earlier work; for Km: RLM.
Series [13] concerns human liver microsomes (HLM). In kind it is in vitro ADME. Particulars: 10 min. An outline of the steps:
as §1

A short description of series [14]: Stability of AcLys-AcA in solvents. In kind it is physicochemical.
The mark [15] stands for this setting: 20 or 400 μM furan, ref Gates et al. (2012) [30].

Structures are written as SMILES. Read-outs that look alike come from different tables or passages of the source.

CYP 2E1 (Homo sapiens, UniProt P05181), sequence (P05181 whole entry): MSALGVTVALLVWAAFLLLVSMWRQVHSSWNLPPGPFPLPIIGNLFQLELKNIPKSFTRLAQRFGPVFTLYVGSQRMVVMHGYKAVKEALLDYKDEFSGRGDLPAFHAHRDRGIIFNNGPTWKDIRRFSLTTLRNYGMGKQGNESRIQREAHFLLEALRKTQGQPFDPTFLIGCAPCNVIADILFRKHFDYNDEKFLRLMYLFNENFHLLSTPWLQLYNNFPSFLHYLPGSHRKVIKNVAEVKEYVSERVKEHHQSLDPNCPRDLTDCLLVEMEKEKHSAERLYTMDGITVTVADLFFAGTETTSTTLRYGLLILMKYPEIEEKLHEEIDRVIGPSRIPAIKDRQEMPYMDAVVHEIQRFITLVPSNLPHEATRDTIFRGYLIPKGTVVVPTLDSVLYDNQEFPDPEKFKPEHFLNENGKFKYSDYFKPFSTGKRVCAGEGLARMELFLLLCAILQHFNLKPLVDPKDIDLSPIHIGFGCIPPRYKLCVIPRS

One may read the EC50 as the concentration at which the effect is half-maximal. For the compound `CC(=O)C=CC=O` [AcA, 3-acetylacrolein], the “AcCys-AcA formation in cell supernatants” value in series [1] is given as “No evidence of AcCys-AcA formation”. Moreover, the “formation of AcLys-AcA in cell supernatants” value in series [1] is listed as “detected”. Moreover, the “AcLys-AcA in cell supernatant compared to the negative control” value in series [1] (0.5 μM AcA, 48 h) is listed as “differed significantly”; in series [1] (5 μM AcA, all time points (1–48 h)), “highly significant increase”. The compound also returned an EC50 at 24 h in series [2] of 8.5 ± 1.3 µM. Besides, the “time to completion of adduct formation” value in series [3] (AcA (1; 10 μM) with AcLys (4 mM) in K2HPO4 buffer (50 mM, pH 7.4), 37 °C) is less than 1 min; in [4] it was less than 1 min.

The term Km denotes the concentration of substrate that gives half-maximal velocity. `c1ccoc1` [Furan]: the vmax in series [5] is 0.0013 μmol/(mg prot.·min); in series [8] it was 0.0016 μmol/(mg prot.·min); in the series on CYP 2E1 [9] (20 or 400 μM furan, ref [30]) it was 34 ± 4 pmol BDA/pmol CYP/min. The Ecat in the series with CYP 2E1 [6] is listed as 3.9e-1; in the series on CYP 2E1 [9] (ref Gates et al. (2012) [30]), 1.4. The Km was 65.1 ± 16.4 µM with CYP 2E1 [6], 18.5 ± 6.8 µM in [7] and 24 ± 13 µM in the series on CYP 2E1 [9] (setting [15]). Besides, the kcat in the series with CYP 2E1 [6] was 26 μmol/(μmol CYP·min); in the series on CYP 2E1 [9] (setting [15]), 34 ± 4 μmol/(μmol CYP·min).

In the case of `Cc1ccco1` [2-MF, 2-Methylfuran], the “AcCys-AcA formation in cell supernatants” value in series [1] is listed as “No evidence of AcCys-AcA formation”. Also, in [1], the “formation of AcLys-AcA in cell supernatants” value is reported as “detected”. The “AcLys-AcA in cell supernatant compared to the negative control” value in [1] (100 μM 2-MF, 1 h) is reported as “significant increase”. Further, the midpoint of the response in [2], the EC50 at 24 h, lay at 551 ± 53.1 µM. Moreover, the vmax in [10] is 0.09 μmol/(mg prot.·min); in series [12] (RLM from untreated rats, Eadie-Hofstee), 0.53 μmol/2 mg microsomal protein/min; in [12] (rats pretreated with phenobarbital), 0.81 μmol/2 mg microsomal protein/min; in [13] (HLM; I) high substrate concentrations (250, 500, 750 μM 2-MF)) it was 0.88 μmol/(mg prot.·min); in [13] (HLM; II) low substrate concentrations (10 and 100 μM 2-MF)), 0.12 μmol/(mg prot.·min). Moreover, the “depletion of GSH” value in the series on HepG2 cells and in the series on pRH was “no depletion of GSH” throughout. Besides, the “AcA formation compared to the negative control” value on CYP 2E1 [11] was “significant formation of AcA”. Also, the Km in series [12] (pretr. (phenobarbital)) was 463 µM; in series [12] (untr., 2.5–20 mM total 2-MF), 1420 µM.

In the case of `CC(=O)N[C@@H](CCCCN1C(=O)C=CC1C)C(=O)O` (stereo partly drawn) [AcLys-AcA, L-2-Acetamido-6-(2-methyl-5-oxo-2,5-dihydro-1H-pyrrol-1-yl)hexanoic Acid], the “stability (NMR)” value in series [14] (in organic solvents) was “unstable”. Besides, the “stability of NMR and MS signals” value in series [14] (in water) is recorded as “stable”. Also, the “stability of adduct yield” value in series [3] (reaction mixture of AcA with AcLys (4 mM) in K2HPO4 buffer pH 7.4, 37 °C) is given as “stable for up to 24 h”.
